Converted amounts (≈) assume the structure as drawn.

The values that follow come from ChEMBL document CHEMBL2413060, “Synthesis, biological evaluation and molecular docking studies of some pyrimidine derivatives” (2013).

Common to all, as to type: functional
Assay [1] relates to Shigella flexneri. The experiment in a line: Antibacterial activity against Shigella flexneri ATCC 15391 after 24 hrs by two-fold serial dilution method. The settings on record: ATCC 15391, 24 h. In short, it runs like this:
(§1)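 Two-fold serial broth dilution in sterile nutrient broth at 500, 250, 125, 62.5, 31.25, 15.63, 7.82 and 3.91 µg/ml, with dimethylformamide ≤2.5%. Organisms were pre-grown 24 h in broth, and 0.1 ml inoculum was added per 5 ml tube. Tubes were incubated at 37°C, 24 h for bacteria and 48 h for fungi. MIC was taken as the lowest concentration giving no turbidity.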

In the next assay the test system is Pseudomonas aeruginosa. The experiment in a line: Antibacterial activity against Pseudomonas aeruginosa ATCC 9027 assessed as diameter of inhibition zone at 1 mg/ml after 24 hrs by cup diffusion method (reference value: 16 mm). The settings on record: ATCC 9027, 24 h, read-out: DIZ.
The subject of a further assay is NCI/ADR-RES. Nature of the assay: Cytotoxicity against human NCI/ADR-RES cells assessed as growth inhibition at 10 uM. The note with it: read-out: GI. Summed up: (§2)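 Single-dose screen on human tumour cell lines. Growth of treated cells is expressed as percent of untreated growth, plotted as a mean graph, and reported as percent growth inhibition.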
For the next assay, the system named is NCI-H23. The experiment in a line: Cytotoxicity against human NCI-H23 cells assessed as growth inhibition at 10 uM. The settings on record: read-out: GI. Summed up: as §2
The test system of assay [2] is Shigella flexneri. The experiment in a line: Antibacterial activity against Shigella flexneri ATCC 15391 after 24 hrs by two-fold serial dilution method relative to ofloxacin.
The next assay concerns HCC 2998. The experiment in a line: Cytotoxicity against human HCC2998 cells assessed as growth inhibition at 10 uM. The note with it: read-out: GI.
Assay [3] relates to Shigella flexneri. Nature of the assay: Antibacterial activity against Shigella flexneri ATCC 15391 assessed as diameter of inhibition zone at 1 mg/ml after 24 hrs by cup diffusion method (reference value: 17 mm). The note with it: ATCC 15391, 24 h, read-out: DIZ.
In another assay the test system is Staphylococcus aureus. Nature of the assay: Antibacterial activity against Staphylococcus aureus ATCC 6538P assessed as diameter of inhibition zone at 1 mg/ml after 24 hrs by cup diffusion method (reference value: 15 mm). The settings on record: read-out: DIZ.
Assay [4] deals with Candida albicans. Nature of the assay: Antifungal activity against Candida albicans ATCC 2091 assessed as diameter of inhibition zone at 1 mg/ml after 48 hrs by cup diffusion method (reference value: 22 mm). The settings on record: ATCC 2091, 48 h, read-out: DIZ.
The next assay concerns UACC-62. The experiment in a line: Cytotoxicity against human UACC62 cells assessed as growth inhibition at 10 uM. The note with it: read-out: GI. Summed up: (§3)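 Single-dose screen in a sixty-cell human tumour line panel; percent growth of treated cells relative to untreated was read and reported as percentage growth inhibition, shown as a mean graph. Compounds meeting the threshold inhibition criteria went on to five-dose testing.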

Another assay concerns NCI-H460. The experiment in a line: Cytotoxicity against human NCI-H460 cells assessed as growth inhibition at 10 uM. The note with it: read-out: GI. In short, it runs like this: as §2
For another assay, the system named is MDA-MB-435. Nature of the assay: Cytotoxicity against human MDA-MB-435 cells assessed as growth inhibition at 10 uM. The note with it: read-out: GI. In short, it runs like this: as §2
Another assay deals with SK-MEL-2. The experiment in a line: Cytotoxicity against human SK-MEL-2 cells assessed as growth inhibition at 10 uM. The settings on record: read-out: GI. Summed up:
as §2

Assay [5] deals with Candida albicans. The experiment in a line: Antifungal activity against Candida albicans ATCC 2091 after 48 hrs by two-fold serial dilution method relative to clotrimazole.
For another assay, the system named is T47D. Nature of the assay: Cytotoxicity against human T47D cells assessed as growth inhibition at 10 uM. The note with it: read-out: GI. In short, it runs like this: as §2
A further assay has as its system HOP-92. The experiment in a line: Cytotoxicity against human HOP92 cells assessed as growth inhibition at 10 uM. The note with it: read-out: GI.
The subject of assay [6] is Candida albicans. Nature of the assay: Antifungal activity against Candida albicans ATCC 2091 after 48 hrs by two-fold serial dilution method. The settings on record: ATCC 2091, 48 h. Summed up: as §1
Another assay relates to ACHN. Nature of the assay: Cytotoxicity against human ACHN cells assessed as growth inhibition at 10 uM. The settings on record: read-out: GI.
The next assay concerns OVCAR-3. Nature of the assay: Cytotoxicity against human OVCAR3 cells assessed as growth inhibition at 10 uM. The settings on record: read-out: GI. Summed up: as §2
In a further assay the test system is OVCAR-8. The experiment in a line: Cytotoxicity against human OVCAR8 cells assessed as growth inhibition at 10 uM. The note with it: read-out: GI. In short, it runs like this: as §2
The next assay deals with SF-295. Nature of the assay: Cytotoxicity against human SF295 cells assessed as growth inhibition at 10 uM. The settings on record: read-out: GI. Summed up:
as §2

In a further assay the test system is SK-MEL-28. The experiment in a line: Cytotoxicity against human SK-MEL-28 cells assessed as growth inhibition at 10 uM. The note with it: read-out: GI. Summed up: as §2
Another assay deals with UACC-257. Nature of the assay: Cytotoxicity against human UACC257 cells assessed as growth inhibition at 10 uM. The settings on record: read-out: GI. In short, it runs like this:
as §3

A further assay concerns A498. Nature of the assay: Cytotoxicity against human A498 cells assessed as growth inhibition at 10 uM. The settings on record: read-out: GI.
In another assay the test system is Malme-3M. Nature of the assay: Cytotoxicity against human MALME-3M cells assessed as growth inhibition at 10 uM. The settings on record: read-out: GI.
Another assay has as its system SF-539. Nature of the assay: Cytotoxicity against human SF539 cells assessed as growth inhibition at 10 uM. The note with it: read-out: GI. In short, it runs like this:
as §2

A further assay deals with HOP-62. Nature of the assay: Cytotoxicity against human HOP62 cells assessed as growth inhibition at 10 uM. The settings on record: read-out: GI.
The next assay concerns NCI-H322M. The experiment in a line: Cytotoxicity against human NCI-H322M cells assessed as growth inhibition at 10 uM. The note with it: read-out: GI. In short, it runs like this:
as §2

A further assay has as its system M14. Nature of the assay: Cytotoxicity against human M14 cells assessed as growth inhibition at 10 uM. The note with it: read-out: GI.
Another assay relates to IGROV-1. The experiment in a line: Cytotoxicity against human IGROV1 cells assessed as growth inhibition at 10 uM. The note with it: read-out: GI.
The test system of another assay is SN12C. Nature of the assay: Cytotoxicity against human SN12C cells assessed as growth inhibition at 10 uM. The settings on record: read-out: GI. In short, it runs like this: as §2
Another assay concerns CAKI-1. Nature of the assay: Cytotoxicity against human Caki1 cells assessed as growth inhibition at 10 uM. The settings on record: read-out: GI.
A further assay relates to 786-0. The experiment in a line: Cytotoxicity against human 786-0 cells assessed as growth inhibition at 10 uM. The note with it: read-out: GI.
Another assay has as its system TK-10. The experiment in a line: Cytotoxicity against human TK10 cells assessed as growth inhibition at 10 uM. The settings on record: read-out: GI. In short, it runs like this:
as §3

Another assay has as its system BT-549. The experiment in a line: Cytotoxicity against human BT549 cells assessed as growth inhibition at 10 uM. The note with it: read-out: GI.
The next assay concerns HCT-116. Nature of the assay: Cytotoxicity against human HCT116 cells assessed as growth inhibition at 10 uM. The settings on record: read-out: GI.
A further assay concerns SK-OV-3. The experiment in a line: Cytotoxicity against human SKOV3 cells assessed as growth inhibition at 10 uM. The note with it: read-out: GI. Summed up:
as §2

Another assay has as its system UO-31. The experiment in a line: Cytotoxicity against human UO31 cells assessed as growth inhibition at 10 uM. The note with it: read-out: GI. Summed up:
as §3

Another assay relates to SNB-75. The experiment in a line: Cytotoxicity against human SNB75 cells assessed as growth inhibition at 10 uM. The note with it: read-out: GI. In short, it runs like this: as §2
Another assay has as its system Hs-578T. The experiment in a line: Cytotoxicity against human Hs578T cells assessed as growth inhibition at 10 uM. The note with it: read-out: GI.
The next assay deals with MCF7. Nature of the assay: Cytotoxicity against human MCF7 cells assessed as growth inhibition at 10 uM. The settings on record: read-out: GI. In short, it runs like this:
as §2

The next assay has as its system PC-3. The experiment in a line: Cytotoxicity against human PC3 cells assessed as growth inhibition at 10 uM. The note with it: read-out: GI. Summed up: as §2

The term MIC denotes the least concentration at which growth counts as inhibited. A high value points to a less susceptible organism. Compound `Cn1c(NN)nc(-c2ccco2)c(C#N)c1=O` yielded an MIC in the assay with Shigella flexneri [1] of 125 µg/mL (≈ 541 µM). The zone of inhibition at 1000 µg/mL was 16 mm in the assay with Pseudomonas aeruginosa, 20 mm in the assay with Shigella flexneri [3], 15 mm in the assay with Staphylococcus aureus and 22 mm with Candida albicans [4]. The inhibition of growth at 10 µM in the assay with NCI/ADR-RES was 55.9%; with NCI-H23, 54.7%; with HCC 2998, 84.4%. Moreover, the Activity with Shigella flexneri [2] came to 60%.
With `N#Cc1c(-c2ccccc2)nc(SCC(O)CN2CCOCC2)nc1N1CCOCC1` (stereo unspecified), the inhibition of growth at 10 µM in the assay with UACC-62 came to 57.1%; in the assay on NCI-H460, 66%; with MDA-MB-435, 47%; in the assay on SK-MEL-2, 92.7%; with T47D, 74%; in the assay on HOP-92, 69.3%. Besides, the inhibition of growth at 10 µM with ACHN worked out at 45.6%; in the assay on OVCAR-3, 64.6%; with OVCAR-8 it was 66.6%; in the assay on SF-295, 56.4%; in the assay with SK-MEL-28 it was 40.1%; in the assay with UACC-257 it was 82.9%. Also, the inhibition of growth at 10 µM with A498 stood at 103%; in the assay with Malme-3M, 76.9%; in the assay with SF-539, 43.4%; in the assay with HOP-62 it was 52%; with NCI-H322M it was 47.7%; in the assay with M14 it was 40.1%. Besides, the inhibition of growth at 10 µM with IGROV-1 turned out to be 130%; in the assay with SN12C, 42.2%; in the assay on CAKI-1 it was 62.6%; in the assay on 786-0 it was 61.9%; in the assay with TK-10 it was 59.2%; in the assay on BT-549 it was 70.5%. The inhibition of growth at 10 µM turned out to be 42.5% in the assay on HCT-116; 58.9% in the assay with SK-OV-3; 58.3% with UO-31; 105% in the assay on SNB-75; 93.8% in the assay on Hs-578T; 95% in the assay on MCF7. Besides, the inhibition of growth at 10 µM with PC-3 was found to be 43.5%. The same compound showed an Activity with Candida albicans [5] of 60%. In the assay with Candida albicans [6], this compound registered an MIC of 125 µg/mL (≈ 283 µM). In addition, the zone of inhibition at 1000 µg/mL with Pseudomonas aeruginosa is 16 mm; with Shigella flexneri [3], 18 mm; with Staphylococcus aureus it was 15 mm; in the assay on Candida albicans [4], 24 mm.
Turning to `N#Cc1c(-c2ccco2)[nH]c(=S)[nH]c1=O`, the inhibition of growth at 10 µM in the assay on Malme-3M came out at 55.6%; with NCI/ADR-RES, 74.2%; in the assay on NCI-H23 it was 78.6%; in the assay on SNB-75, 42.8%. In the assay on Shigella flexneri [1], this compound registered an MIC of 125 µg/mL (≈ 570 µM). The zone of inhibition at 1000 µg/mL with Pseudomonas aeruginosa is 16 mm; in the assay with Shigella flexneri [3] it was 21 mm; in the assay on Staphylococcus aureus, 15 mm; in the assay with Candida albicans [4] it was 22 mm. The compound further came in with an Activity in the assay with Shigella flexneri [2] of 60%.
